From PubChem
PGC1a acetyl up = compounds raising PGC1a acetylation signal, primary screen, PGC1a modulator project, cell-based, U2OS, AlphaScreen, signal-increasing mode | overnight | activation, % at 15.6 µM | 0.21% of 350,000 active | AID 651723, 2012;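 active means every replicate reaching activation of at least 50%, whatever the mean replicate activation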;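 further: hits raise the AlphaScreen acetylation signal above neutral controls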
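Test system: U2OS cells expressing flag-PGC1a plus GCN5; Amount: 7000 U2OS cells per well; Compound: single test concentration per compound; Incubation: compound overnight at 37 °C, each detection step 1 h RT; Signal: AlphaScreen lysate read.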
* hit, by the source's call. These entries were drawn from the full list.

SMILES	PGC1a acetyl up
COc1ccccc1C1c2ccc3ccccc3c2Oc2ncn(CCN(C)C)c(=N)c21 (stereo unspecified)	58.0*
O=C(c1ccc(N2CCCC2=O)cc1)N1CCCCCC1	-41.8
Oc1ccc(C2CNCCc3c2cc(O)c(O)c3Cl)cc1 (stereo unspecified)	-42.2
CCOc1cc(CNC2CCCC2)cc(Cl)c1OCc1ccc(F)cc1	-78.4
CCOC(=O)c1oc2nc3c(cc2c1N)COC(C)(C)C3	63.1*
O=C(C[C@H]1CC[C@@H]2[C@H](COC[C@@H](O)CN2S(=O)(=O)c2ccc(F)cc2)O1)NCCN1CCCCC1	-47.4
COC(=O)C1CCN(Cc2nnc(-c3ccccc3)o2)CC1	-46.9
Cc1cc(OCC(=O)O/N=C(\N)c2ccccc2)cc(C)c1Cl	-59.0
O=C(N/N=C/c1ccc(O)c2ncccc12)c1cccc(Br)c1	-66.8
CC(C)NC(=O)N(C)C[C@H]1Oc2c(NS(=O)(=O)c3cn(C)cn3)cccc2C(=O)N([C@@H](C)CO)C[C@@H]1C	-44.5
O=C1C=C(c2cc3ccccc3s2)CCC1	58.2*
O=C(N/N=C/C(Br)=C\c1ccccc1)c1n[nH]c2c1CCC2	90.6*
CCCC(=O)Nc1ccc(C(=O)N/N=C/c2cccnc2)cc1	68.7*
CCOC(=O)C1=C[C@@H](C(C)(C)C)N(S(=O)(=O)c2ccc(C)cc2)[C@H]1c1cccc2ccccc12	100.0*
CC(C)(C)c1ccc(NC(=O)N2CCN(c3ccc([N+](=O)[O-])cn3)CC2)cc1	191.5*
Cn1cc(C(=O)N/N=C/C(Br)=C\c2ccccc2)ccc1=O	127.9*
COc1ccc(CN(C)C[C@H]2Oc3ccc(NC(=O)Cc4cn(C)c5ccccc45)cc3CC(=O)N([C@@H](C)CO)C[C@@H]2C)cc1	-40.9
CN(C)CC(C(=O)c1ccccc1)c1ccccc1 (stereo unspecified)	-138.8
CCC(=O)NC1(Cc2ccc(O)cc2)CCCCC1	-43.9
COc1ccc(-c2cc(C(=O)O)[nH]n2)cc1OC	-42.4
COC(=O)Nc1ccc(Oc2ccccc2)cc1	-46.3
O=C(/C=C/c1cccnc1)/C=C/c1cccnc1	-80.5
O=C(c1cc(C2CC2)on1)N1CCCC(N2CCN(c3cccc(C(F)(F)F)c3)CC2)C1 (stereo unspecified)	-43.4
CCCOC1CCCN(C(=O)c2cc(Cl)c(Cl)cc2C(=O)O)C1 (stereo unspecified)	86.6*
CCc1c(C(=O)NC2CCCCC2)[nH]c(C)c1C(C)=O	-93.4
SMILES	PGC1a acetyl up
CC1CN(C2CCN(C(=O)c3cccc(Cl)c3)CC2)CC(C)O1 (stereo unspecified)	-47.8
CC(C)C(=O)Nc1ccc(NC(=O)c2ccc([N+](=O)[O-])cc2Cl)cc1	-51.6
CC(C)(C)n1nnnc1CN(Cc1ccc(F)cc1)Cc1ccco1	91.9*
O=C(c1ccco1)N1N=C(c2ccc(Cl)cc2)CC1(O)C(F)(F)F (stereo unspecified)	-42.3
Cc1cc(Nc2ccccc2)cc(=O)n1C	-59.3
CCN(CC)CCOc1ccc(/C(=C(/Cl)c2ccccc2)c2ccccc2)cc1	98.7*
Cc1nc(N(CCO)C2CCCCC2)c2nnn(Cc3ccccc3)c2n1	-40.5
COc1cc(-c2cnc3c(NC=O)cc(-c4ccccc4Cl)cn23)cc(OC)c1OC	101.9*
C[C@@H]1CN([C@@H](C)CO)C(=O)c2cc(C#CCN(C)C)cnc2O[C@H]1CN(C)Cc1ccc(F)cc1	-48.5
COc1cc(CNC(=O)c2cc(-c3cc(C)cc(F)c3)n[nH]2)cc(OC)c1	-45.2
O=C(COC(=O)c1cc[n+]([O-])cc1)Nc1cccc(Cl)c1Cl	-48.3
Cc1cc(Br)c(OCc2ccc(C(=O)N/N=C/c3ccc[nH]3)cc2)c(Br)c1	-86.7
C[C@@H]1CN([C@@H](C)CO)C(=O)CCCn2nncc2CO[C@H]1CN(C)CC1CCCCC1	-52.3
CCOC(=O)N1CCN(C(=O)C(NS(=O)(=O)c2cccc3nsnc23)c2ccccc2)CC1 (stereo unspecified)	59.0*
Cc1cc(C)n(CCc2nc3c4ccccc4n(CC#N)c(=O)n3n2)n1	-41.5
CNC[C@H]1Oc2ccc(NC(=O)CCN3CCOCC3)cc2C(=O)N([C@H](C)CO)C[C@H]1C	-42.2
CCCC1S/C(=N/N=C/c2ccc(C)cc2)N(Cc2ccc(OC)cc2)C1=O (stereo unspecified)	-40.5
COc1ccc(C(=O)Nc2cccc(S(C)(=O)=O)c2)cc1OC	-41.4
COc1ccc(/C=N/NC(=O)c2ccn[nH]2)cc1CN1CCOCC1	-43.2
CCS(=O)(=O)Nc1ccc2c(c1)C(=O)N(C)C[C@@H](OC)[C@H](C)CN(Cc1ccccn1)[C@@H](C)CO2	-44.4
COc1cccc(-c2cc(C(=O)NCCCn3ccnc3)no2)c1	80.2*
O=C(NC1=NCCS1)C1CC(=O)N(c2ccccc2)C1 (stereo unspecified)	68.0*
CCNC(=S)N1C2CCC1CC(NC(=O)NC1CCCCC1)C2 (stereo unspecified)	-48.2
O=C(Cc1cccc(NC(=O)C2CCCN(C(=O)c3ccccc3)C2)c1)Nc1cccc(C(=O)N2CCOCC2)c1 (stereo unspecified)	-40.5
CCOc1ccc(-c2[nH]ncc2-c2ccc(OC)c(OC)c2)c(O)c1	67.6*
SMILES	PGC1a acetyl up
COc1ccc(CCNC(=O)C2CCN(C(=O)c3ccc(F)cc3)CC2)cc1OC	-46.3
COc1cc(C(=O)O)ccc1Cl	-48.1
O=C(N[C@@H]1CC[C@@H](CCNS(=O)(=O)c2ccccc2Cl)O[C@@H]1CO)c1ccc(F)cc1	-48.0
O=C(NCc1ccc2c(c1)OCO2)C1CCN(S(=O)(=O)c2cccs2)CC1	83.0*
CO[C@@H]1CN(C)C(=O)c2cc(NC(C)=O)ccc2OC[C@H](C)N(C(=O)c2cccnc2)C[C@H]1C	-48.6
O=C(COc1ccccc1)N1CCN=C1SCc1ccccc1	-42.6
CN(C)c1ccnc2sc(C(N)=O)c(N)c12	-47.8
C/C(=N/NC(=O)CNC(=O)c1cccnc1)c1ccc([N+](=O)[O-])cc1	-42.7
COc1ccc2c(c1)CC/C(=C/c1cc(OC)c(OC)c(OC)c1)C2=O	-52.5
CCOC(=O)CCc1c(C)c2ccc(O)cc2oc1=O	73.8*
CCc1nnc(NC(=O)Cc2ccc(S(=O)(=O)N3CCCCC3)cc2)s1	64.9*
CCCCCCNC(=O)c1ncn[nH]1	-41.2
CCS(=O)(=O)N[C@H]1C=C[C@H](CC(=O)N2CCCCC2)O[C@H]1CO	-42.8
C[C@@H]1CN([C@H](C)CO)C(=O)c2cc(C#Cc3cccc(F)c3)cnc2O[C@H]1CN(C)CC1CCCC1	58.1*
Cc1nc2ccccc2nc(C)c1=NO	-47.8
COc1ccc(CCN2C(=O)c3[nH]nc(-c4ccccc4O)c3C2c2ccccc2)cc1OC (stereo unspecified)	52.9*
O=C(CCCc1nc(-c2ccccc2Cl)no1)NCc1cccnc1	98.0*
CN(C)c1ncnc2c1ncn2C1OC(CO)C(O)C1O (stereo unspecified)	-49.5
O=C1C2C3CCC(C3)C2C(=O)N1CNc1ccc(F)cc1 (stereo unspecified)	-46.6
O=C(NC(=S)N1CCN(Cc2ccccc2)CC1)c1cccnc1	-46.0
Clc1ccccc1OCCCCN1CCCC1	-42.0
